The record followed here is ChEMBL document CHEMBL4251677, “Pentaminomycins A and B, Hydroxyarginine-Containing Cyclic Pentapeptides from Streptomyces sp. RK88-1441” (J Nat Prod, 2018).

Molecules are shown by their SMILES. Activity calls are given as the source filed them. No cut-off for these calls is given here. Starred links: 1 amine or outer side, 2 acyl side, 3 side chain; linkers in the order of their positions; H or OH if unused. Non-standard residues stand in square brackets, D forms with d. Residues, ends and D or L forms follow the SMILES beside them. X1 = N=C(N)N(O)CCC[C@H](N[*:1])C(=O)[*:2]

For one series, the system named is HeLa. The series is described as follows: Cytotoxicity against human HeLa cells at 30 uM after 24 hrs by EZ-cytox dye based assay. The series is classed as cell-based. The method in brief: (§1)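 Cells were seeded at 5.0 × 10^4 per well and grown 24 h, then exposed to compound for 24 h and washed with PBS. They were incubated 2 h in DMEM with EZ-Cytox reagent, and viability was read as water-soluble formazan optical density at 450 nm.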

Series [1] concerns B16-F10. The series is described as follows: Antimelanogenic activity in mouse B16F10 cells assessed as inhibition of alpha-MSH-stimulated melanin synthesis up to 10 uM measured after 24 hrs. The series is classed as functional, cell-based. The method in brief: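 B16F10 cells (3.5 × 10^4 per well) were grown 24 h in phenol red-free complete DMEM at 37 °C, 5% CO2. They were then given α-MSH (200 nM) with compound at 0–10 μM for 24 h. Cells were PBS-washed, trypsin-EDTA detached and centrifuged. Melanin was read as absorbance at 405 nm; mean ± SD, n = 3.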

In a further series the test system is B16-F0. The series is described as follows: Cytotoxicity against mouse B16F0 cells at 30 uM after 24 hrs by EZ-cytox dye based assay. Conditions: b16-f0, 24 h. It is filed as cell-based. The method in brief: as §1
Series [2] deals with B16-F10. Description: Cytotoxicity against mouse B16F10 cells at 30 uM after 24 hrs by EZ-cytox dye based assay. It is filed as cell-based. Conditions: b16-f10, 24 h. In outline: as §1
In series [3] the test system is B16-F10. Description: Antimelanogenic activity in mouse B16F10 cells assessed as inhibition of alpha-MSH-stimulated melanin synthesis by measuring reduction in TRP2 expression up to 10 uM measured after 24 hrs by Western blot analysis. It is filed as functional, cell-based. In outline: (§2)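 B16F10 cells at 1.0 × 10^5 cells/mL were preincubated 24 h, then exposed to α-MSH (100 nM) plus 5, 7.5 or 10 μM compound for 24 h. Cells were lysed in M-per buffer. Whole-cell protein was run on SDS-PAGE and blotted to nitrocellulose, probed with anti-TRP-1 or anti-TRP-2 antibodies, and detected by chemiluminescence on film.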

The subject of a further series is 4T1. The series is described as follows: Cytotoxicity against mouse 4T1 cells at 30 uM after 24 hrs by EZ-cytox dye based assay. It is filed as cell-based. Conditions: 4t1, 24 h. In outline:
as §1

The subject of series [4] is B16-F10. Description: Antimelanogenic activity in mouse B16F10 cells assessed as inhibition of alpha-MSH-stimulated melanin synthesis by measuring reduction in TRP1 expression up to 10 uM measured after 24 hrs by Western blot analysis. The series is classed as functional, cell-based. The method in brief: as §2
Background: In western blotting, separated proteins are transferred to a membrane and probed.

`CC(C)C[C@H]1NC(=O)[C@H](CCCN(O)C(=N)N)NC(=O)[C@H](Cc2c[nH]c3ccccc23)NC(=O)[C@@H](C(C)C)NC(=O)[C@H](C(C)C)NC1=O`: the Activity result with HeLa, in the series with B16-F0, in the series on B16-F10 [2] and in the series on 4T1 was “Non-Toxic” throughout. The inhibition entry in the series on B16-F10 [1], with B16-F10 [3] and with B16-F10 [4] was “Active” throughout.
In the case of `CC(C)C[C@@H]1NC(=O)[C@@H](CC(C)C)NC(=O)[C@H](CCCN(O)C(=N)N)NC(=O)[C@H](Cc2c[nH]c3ccccc23)NC(=O)[C@@H](C(C)C)NC1=O` (cyclo(L[dV]W[X1][dL])), the Activity entry in the series with HeLa, in the series on B16-F0, in the series with B16-F10 [2] and with 4T1 was “Non-Toxic” throughout.
